Screens (PubChem)
RAM network inh: inhibitors of the yeast RAM network, primary screen, dse1pr::URA3 reporter, 5-FOA selection; S. cerevisiae dse1pr::URA3 reporter, 5-FOA growth OD615, 2 d; analog-sensitive cbk1-as2 kinase mutant strain; inhibition, % at 50 µM; 190,000 compounds, 1.8% hits;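 active means inhibition above a set limit, 3 SD over mean compound inhibition, cut at about 8.4% in these data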;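 further: 0% = DMSO-only wells with no growth and 100% = 10 µM 1-NA-PP1 full growth; inhibition rescues growth on 5-FOA so higher OD means more RAM inhibition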
Yeast life ext: compounds extending yeast replicative lifespan, primary screen, S. cerevisiae, OD615 | S. cerevisiae growth with nicotinamide; deaD strain in restrictive glucose medium | inhibition of the nicotinamide effect, % at 10 µM | 130,000 compounds, 0.68% hits | AID 775, 2007;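 active means inhibition above a set limit, placed 3 SD over the median of all compounds, cut at about 26% in these data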;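 further: 0% = nicotinamide-treated wells and 100% = cells grown without nicotinamide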
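Material: Modified budding yeast, DeaD strain | Medium: Restrictive glucose medium | Probe or stimulus: 1.5 mM nicotinamide | Dosing: Single dose 10 µM compound, 0.25% DMSO | Times: 48 h at 30 °C | Technique: OD615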
SDO1 yeast rescue: growth rescue of sdo1-depleted yeast, primary screen, S. cerevisiae, bone marrow failure model. S. cerevisiae sdo1-depleted JHY4D growth rescue, OD600 30 h; active compounds read high; pdr5 snq2 efflux-pump mutant strain. z-score at 10 µM. 140,000 compounds, 0.21% hits;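 active means z-score above 3 at both the 24 hr and the 30 hr optical density reads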;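 further: z-score against mean and SD of all compound wells on the same plate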
Yeast growth inh: growth inhibitors of yeast BB579 in restrictive medium, primary screen, yeast lifespan-shortening project, S. cerevisiae | OD615, 48 h | inhibition, % at 10 µM | 140,000 compounds, 0.51% hits | AID 804, 2007;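 active means inhibition above a set limit, 3 SD over the mean compound inhibition, cut at about 44% in these data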
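Detection: OD615 turbidity measurement; Material: Saccharomyces cerevisiae DeaD strain BB579, replicative lifespan model yeast; Timing: 48 h exposure, 30 °C; Doses: single 10 µM dose; Medium: CSMM-D restrictive synthetic medium containing dextrose (glucose); Controls: amphotericin B at 10 µg/mL as positive control.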
RAM efflux-def: 5-FOA growth of efflux-deficient control yeast, dose response, counter-screen for RAM network inhibitor project, S. cerevisiae, OD615; shares compounds with RAM network inh; 1,200 tested, under 10 active; AID 1305, 2008; max inhibition, %; S. cerevisiae efflux-deficient reporter strain, 5-FOA growth OD615, 2 days; call rule not given here;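 further: plate controls were vehicle for no effect and reference inhibitor for full effect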
Numbers without * were called inactive; . = no result shown. Most compounds without a hit are left out; they make up all but 2.7% or so of the library.

SMILES	RAM network inh	Yeast life ext	SDO1 yeast rescue	Yeast growth inh	RAM efflux-def
N#Cc1c(N)nc(SCc2ccccn2)c(C#N)c1-c1cccs1	12*	-8	-0.13	-51	4
Cc1cccc(Nc2nnc(SCC3CCCCO3)s2)c1 (stereo not drawn)	14*	-5	-1	-11	2
CCOc1ccc(/C=N/Nc2ccc(C(F)(F)F)cc2[N+](=O)[O-])cc1O	3	0	-1.2	-39	.
CC(C)n1cnc2cc(NCc3nc4ccccc4n3C)ccc21	2	2	1.5	-36	.
Cc1cc(C)nc(Nc2ncc(O)n2-c2ccc(C)c(Cl)c2)n1	0	-6	0.68	-22	.
C=CCNc1nnc(Cl)c2ccccc12	1	-14	0.39	-27	.
COc1ccc(S(=O)(=O)Nc2cc(C)ccc2OC)cc1C	1	1	-1.4	-76	.
CSCCC(NC(=O)c1ccc(Cl)cc1)C(=O)O (stereo not drawn)	2	.	.	.	.
COc1cccc(/C=C(/C(=O)OCC(=O)NC2CCCC(C)C2C)c2ccccc2)c1 (stereo not drawn)	20*	8	0.59	-13	6
O=C(CN(c1ccc(Cl)cc1)S(=O)(=O)c1ccc(Cl)c([N+](=O)[O-])c1)NCCc1ccc(F)cc1	4	6	0.51	-49	.
Nc1nc(SCC(=O)NCc2ccc(F)cc2)[nH]c(=O)c1NC(=O)c1ccc(Cl)cc1	12*	4	1.9	-42	1
Cc1oc2ccc(OC(=O)COc3c(F)c(F)c(F)c(F)c3F)cc2c1C(=O)OC(C)C	13*	4	0.67	-26	2
O=C(CCC(=O)c1ccc(Oc2ccccc2)cc1)Nc1cccc(Cl)c1Cl	14*	4	-0.41	-33	3
CCCSc1ccc(-c2nn(-c3ccccc3)cc2/C=C(/C#N)C(=O)NCCCOC)cc1	16*	5	1.5	-15	2
N#Cc1c(SCc2ccccc2)nc(N2CCOCC2)c2c1CCCC2	15*	-1	0.29	-17	4
CCCCn1nnc(NC(=S)NC(=O)c2ccc(-c3cccc(Cl)c3Cl)o2)n1	13*	8	-0.06	-14	5
COc1ccccc1N(C)S(=O)(=O)c1ccc(C(=O)OCC(=O)NCCC2=CCCCC2)cc1	15*	10	-0.81	-36	2
CCCC1S/C(=N/N=C/c2ccc(OC)cc2)N(Cc2ccccc2)C1=O (stereo not drawn)	15*	2	-0.83	-18	3
Cc1nn(Cc2c(Cl)cccc2Cl)c(C)c1NC(=O)Cn1nc([N+](=O)[O-])c(Cl)c1C	13*	5	-0.67	-18	2
O=C1Nc2ccccc2/C1=N\N=C\C1=C(N2CCOCC2)C(=C\c2ccccc2)/CC1	13*	-8	-0.19	-48	5
Cc1cc(C(=O)COC(=O)CC2Sc3ccccc3NC2=O)c(C)n1-c1ccccc1 (stereo not drawn)	3	-2	-0.34	-33	.
Cc1cc(Oc2nc3c(C)cccn3c(=O)c2/C=C(\C#N)S(=O)(=O)c2ccc(Cl)cc2)ccc1Cl	6	-1	-2	-14	.
O=S(=O)(Cc1cc(Cl)nc(-c2ccncc2)n1)c1ccccc1	2	.	.	.	.
Cc1ccc(S(=O)(=O)Nc2ccc3c(c2)OCCO3)cc1C	1	.	.	.	.
COc1ccc(N(CC(=O)Nc2ccc(OC)cc2OC)S(=O)(=O)c2ccccc2)cc1	4	.	.	.	.
